Measured values published in ChEMBL document CHEMBL4342471, “Discovery of Thieno[2,3-d]pyrimidine-Based Hydroxamic Acid Derivatives as Bromodomain-Containing Protein 4/Histone Deacetylase Dual Inhibitors Induce Autophagic Cell Death in Colorectal Carcinoma Cells” (J Med Chem, 2020).
The source made the active and inactive calls. The rule behind the calls is not given here.

Experiments:
[1] = target: Bromodomain-containing protein 2 (Homo sapiens, UniProt P25440); assay: Inhibition of human recombinant His-tagged BRD2 BD1 domain expressed in Escherichia coli BL21(DE3)-R3-pRARE2 cells by AlphaScreen assay
Sequence of Bromodomain-containing protein 2 (P25440 whole entry, the tested form may be a part): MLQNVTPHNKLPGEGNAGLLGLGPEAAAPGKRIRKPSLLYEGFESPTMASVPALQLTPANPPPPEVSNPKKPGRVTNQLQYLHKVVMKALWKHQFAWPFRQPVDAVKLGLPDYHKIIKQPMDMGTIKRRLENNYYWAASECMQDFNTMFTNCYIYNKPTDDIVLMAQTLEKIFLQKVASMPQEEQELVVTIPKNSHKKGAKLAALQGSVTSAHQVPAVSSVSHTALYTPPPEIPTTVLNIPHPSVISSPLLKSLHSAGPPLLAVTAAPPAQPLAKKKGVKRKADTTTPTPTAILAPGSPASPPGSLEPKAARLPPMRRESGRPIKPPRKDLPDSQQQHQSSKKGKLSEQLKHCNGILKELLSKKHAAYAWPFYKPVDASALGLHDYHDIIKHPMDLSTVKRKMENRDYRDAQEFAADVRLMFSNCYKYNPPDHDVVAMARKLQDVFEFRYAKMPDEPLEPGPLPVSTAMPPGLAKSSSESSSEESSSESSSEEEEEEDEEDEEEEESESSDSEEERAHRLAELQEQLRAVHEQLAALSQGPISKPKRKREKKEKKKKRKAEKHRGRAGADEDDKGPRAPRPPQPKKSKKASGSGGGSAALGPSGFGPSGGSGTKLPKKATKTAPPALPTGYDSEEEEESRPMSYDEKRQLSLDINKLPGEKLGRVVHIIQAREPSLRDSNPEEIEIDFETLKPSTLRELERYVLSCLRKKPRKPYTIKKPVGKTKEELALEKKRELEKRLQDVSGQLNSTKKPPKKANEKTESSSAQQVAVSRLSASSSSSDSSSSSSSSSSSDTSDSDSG

HCT-116 [2] = assay: Cytotoxicity against human HCT116 cells assessed as reduction in cell viability at 0.5 uM incubated for 24 to 48 hrs in presence of 500 uM type 3 PI3K inhibitor, 3-MA by MTT assay; assay type: functional, cell-based
Summary of the method: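 HCT-116 viability was read by MTT after treatment with 0.5 μM compound, with or without the autophagy inhibitor 3-MA at 500 μM.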

[3] = target: T1, Bromodomain-containing protein 4 (Homo sapiens, UniProt O60885); assay: Inhibition of BRD4 in human HCT116 cells transfected with ATG5 siRNA assessed as induction of autophagy by measuring LC3 cleavage at 0.5 uM by Western blot analysis; assay type: cell-based
Summary of the method: (§1)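 HCT-116 cells first transfected with ATG5 siRNA or scramble siRNA; after silencing, exposed to 0.5 µM test agent or normal saline, then ATG5, AMPKα, p-AMPKα, p62 and LC3 protein assessed by western blot.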

Homo sapiens [4] = organism: Homo sapiens; assay: Inhibition of BRD4/HDAC in human HCT116 cells assessed as inhibition of IL6-JAK-STAT3 signaling pathway by measuring decrease in JAK1 expression at 0.5 uM after 24 hrs by Western blot analysis; assay type: cell-based
Summary of the method: (§2)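 HCT-116 cells treated 24 h with 0.5 µM, 5.0 µM or 10 µM test agent depending on compound; OSMR, LIFR and downstream pathway proteins detected by western blot.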

HCT-116 [5] = assay: Induction of apoptosis in human HCT116 cells assessed as apoptotic cells at 0.5 uM by Annexin-V FITC/propidium iodide staining-based flow cytometry (reference value: 6.3 +/- 0.4 %); assay type: functional
[6] = AUC (0 to infinity) in Sprague-Dawley rat at 30 mg/kg, po measured up to 1440 mins by UPLC-QTOF/MS analysis; assay type: ADME, organism-based; design: dose 30 mg/kg, route oral, time infinity; details: in vivo
[7] = Toxicity in BALB/cAnNCrl mouse xenografted with human HCT116 cells assessed as effect on heart morphological changes at 15 to 30 mg/kg, po administered on day 1 to day 19 measured on day 19 by hematoxylin and eosin staining based assay; assay type: organism-based; details: in vivo
Summary of the method: (§3)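 HCT-116 xenograft mice dosed orally at 15 or 30 mg/kg for 19 days, saline as vehicle control; body weights tracked, and main organs sectioned and H&E-stained at study end.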

[8] = Oral bioavailability in Sprague-Dawley rat at 30 mg/kg measured up to 1440 mins by UPLC-QTOF/MS analysis; assay type: ADME, organism-based; details: in vivo
HCT-116 [9] = assay: Induction of apoptosis in human HCT116 cells assessed as late apoptotic cells at 0.2 uM by Annexin-V FITC/propidium iodide staining-based flow cytometry (reference value: 3.51 %); assay type: functional
HCT-116 [10] = assay: Antitumor activity against human HCT116 cells xenografted in BALB/cAnNCrl mouse assessed as reduction in tumor volume by measuring T/C ratio at 15 mg/kg, po administered on day 1 to day 19 relative to control; assay type: functional
Summary of the method: (§4)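 HCT-116 xenografts in mice were given the test agent orally at 15 or 30 mg/kg, with a saline control group, over 19 days. Tumor volume was followed during treatment and tumors were weighed at the end. Body weight was monitored. Inhibition is expressed as treatment-to-control (T/C) ratio.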

HCT-116 [11] = assay: Antitumor activity against human HCT116 cells xenografted in BALB/cAnNCrl mouse assessed as average tumor growth inhibition at 15 to 30 mg/kg, po administered on day 1 to day 19 relative to control; assay type: functional; summary of the method: as §4
HCT-116 [12] = assay: Induction of apoptosis in human HCT116 cells assessed as apoptotic cells at 0.2 uM by Annexin-V FITC/propidium iodide staining-based flow cytometry (reference value: 6.3 +/- 0.4 %); assay type: functional
HCT-116 [13] = assay: Induction of apoptosis in human HCT116 cells assessed as viable cells at 0.5 uM by Annexin-V FITC/propidium iodide staining-based flow cytometry (reference value: 93.4 %); assay type: functional; details: read-out: Activity
[14] = Toxicity in BALB/cAnNCrl mouse xenografted with human HCT116 cells assessed as effect on body weight at 15 to 30 mg/kg, po administered on day 1 to day 19 […]; assay type: organism-based; details: in vivo; summary of the method: as §3
Homo sapiens [15] = organism: Homo sapiens; assay: Inhibition of BRD4/HDAC in human HCT116 cells assessed as inhibition of IL6-JAK-STAT3 signaling pathway by measuring decrease in STAT3 phosphorylation at 0.5 uM after 24 hrs by Western blot analysis; assay type: cell-based; summary of the method: as §2
[16] = Half life in Sprague-Dawley rat at 30 mg/kg, iv administered as bolus dose measured up to 1440 mins by UPLC-QTOF/MS analysis; assay type: ADME, organism-based; details: in vivo
Homo sapiens [17] = organism: Homo sapiens; assay: Inhibition of BRD4/HDAC in human HCT116 cells assessed as increase in LIF mRNA level at 0.5 uM after 24 hrs by RT-PCR analysis; assay type: cell-based
Summary of the method: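 HCT-116 cells incubated 24 h with test agent (0.5 µM, 2.0 µM or 10 µM depending on compound); IL6, OSM, LIF and CTF1 mRNA levels then quantified.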

Histone deacetylase 1 = Histone deacetylase 1 (Homo sapiens, UniProt Q13547); assay: Inhibition of HDAC1 (unknown origin) using biotinylated histone H3 KAc peptide (1 to 21 residues) as substrate by HTRF assay
Sequence of Histone deacetylase 1 (Q13547 whole entry, the tested form may be a part): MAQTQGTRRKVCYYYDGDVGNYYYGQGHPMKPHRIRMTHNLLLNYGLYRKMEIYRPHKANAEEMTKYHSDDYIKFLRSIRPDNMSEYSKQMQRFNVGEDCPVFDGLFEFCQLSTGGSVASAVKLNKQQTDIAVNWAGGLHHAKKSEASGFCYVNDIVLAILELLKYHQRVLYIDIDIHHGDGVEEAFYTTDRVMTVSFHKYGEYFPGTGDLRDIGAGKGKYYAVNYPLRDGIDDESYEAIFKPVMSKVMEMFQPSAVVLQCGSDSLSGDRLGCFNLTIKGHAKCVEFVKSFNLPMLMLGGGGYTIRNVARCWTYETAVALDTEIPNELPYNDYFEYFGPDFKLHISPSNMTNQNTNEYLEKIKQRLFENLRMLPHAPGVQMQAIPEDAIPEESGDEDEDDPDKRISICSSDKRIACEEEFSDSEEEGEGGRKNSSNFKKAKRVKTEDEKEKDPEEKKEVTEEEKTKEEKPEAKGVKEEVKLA

[18] = target: T2, Bromodomain-containing protein 3 (Homo sapiens, UniProt Q15059); assay: Inhibition of human recombinant His-tagged BRD3 BD2 domain expressed in Escherichia coli BL21(DE3)-R3-pRARE2 cells by AlphaScreen assay
T2 sequence (Q15059 whole entry, the tested form may be a part): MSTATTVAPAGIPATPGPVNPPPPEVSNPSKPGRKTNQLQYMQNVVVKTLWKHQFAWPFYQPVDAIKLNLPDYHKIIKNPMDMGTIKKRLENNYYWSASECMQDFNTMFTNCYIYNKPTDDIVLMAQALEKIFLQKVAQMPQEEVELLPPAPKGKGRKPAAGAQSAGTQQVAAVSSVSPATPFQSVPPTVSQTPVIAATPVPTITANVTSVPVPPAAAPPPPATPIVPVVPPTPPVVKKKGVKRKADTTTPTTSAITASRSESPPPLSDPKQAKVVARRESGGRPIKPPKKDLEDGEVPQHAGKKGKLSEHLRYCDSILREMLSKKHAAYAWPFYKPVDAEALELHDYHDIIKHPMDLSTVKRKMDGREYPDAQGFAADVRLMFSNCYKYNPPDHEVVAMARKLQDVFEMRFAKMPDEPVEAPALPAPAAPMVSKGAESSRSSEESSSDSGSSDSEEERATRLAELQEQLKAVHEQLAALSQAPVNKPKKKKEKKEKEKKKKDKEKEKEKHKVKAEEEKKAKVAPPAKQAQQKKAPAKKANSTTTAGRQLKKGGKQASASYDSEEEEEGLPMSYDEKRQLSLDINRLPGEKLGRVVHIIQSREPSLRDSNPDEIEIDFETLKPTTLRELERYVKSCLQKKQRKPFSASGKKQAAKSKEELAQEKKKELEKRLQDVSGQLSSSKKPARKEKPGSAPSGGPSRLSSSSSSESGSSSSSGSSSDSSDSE

Mus musculus = assay: In vivo inhibition of BRD4 in BALB/cAnNCrl mouse xenografted with human HCT116 cells assessed as decrease in c-Myc expression in tumor tissue at 15 to 30 mg/kg, po administered on day 1 to day 19 measured on day 19 by immunohistochemical analysis; assay type: functional, organism-based
Summary of the method: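 HCT-116 xenograft mice were dosed orally at 15 or 30 mg/kg, or 30 mg/kg for reference agents, for 19 days, with vehicle or saline controls. Tumor sections were stained for Ki-67, c-Myc, Ac-H3, BRD4, LC3-II, LIFR and p-STAT3 by immunohistochemistry, and TUNEL staining was used as the apoptosis marker.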

[19] = target: T2, Bromodomain-containing protein 3; assay: Inhibition of human recombinant His-tagged BRD3 BD1 domain expressed in Escherichia coli BL21(DE3)-R3-pRARE2 cells by AlphaScreen assay
[20] = target: T1, Bromodomain-containing protein 4; assay: Inhibition of BRD4 in human HCT116 cells assessed as induction of autophagic vacuole formation in cytoplasm at 0.5 uM measured after 24 hrs by transmitted electron microscopy; assay type: cell-based
Summary of the method: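 HCT-116 cells were incubated with 0.5 μM compound for 24 hours, fixed, and imaged by transmission electron microscopy for cytoplasmic autophagic vacuoles.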

[21] = target: T1, Bromodomain-containing protein 4; assay: Inhibition of BRD4 in human HCT116 cells transfected with ATG5 siRNA assessed as induction of autophagy by measuring p62 degradation at 0.5 uM by Western blot analysis; assay type: cell-based; summary of the method: as §1
Homo sapiens [22] = organism: Homo sapiens; assay: Inhibition of BRD4/HDAC in human HCT116 cells assessed as increase in caspase 3 cleavage at 0.2 to 0.5 uM measured after 24 hrs by Western blot analysis; assay type: cell-based

IC50 [1]: 16.4 µM
inhibition [3]: inactive
IC50 (Histone deacetylase 1): 0.046 µM
IC50 [18]: > 20 µM
IC50 [19]: > 20 µM
inhibition [20]: Active
inhibition [21]: inactive
SMILES: Cc1cc(-c2nc3sc4c(c3c(=O)[nH]2)CCN(C)C4)cc(C)c1OCCCCCC(=O)NO
Activity (HCT-116 [2]): inactive
inhibition (Homo sapiens [4]): Active
Activity (HCT-116 [5]): 45.3%
AUC(0-inf) [6]: 63300 ng·h/mL
Activity [7]: Non-Toxic
bioavailability [8]: 40.5%
Activity (HCT-116 [9]): 23%
T/C (HCT-116 [10]): 42.7%
growth inhibition (GI) (HCT-116 [11]): 68.8%
Activity (HCT-116 [12]): 33.2%
viability at 0.5 µM (HCT-116 [13]): 44.9%
Activity [14]: Non-Toxic
inhibition (Homo sapiens [15]): Active
half-life [16]: 2.48 h
inhibition (Homo sapiens [17]): Active
inhibition (Mus musculus): Active
inhibition (Homo sapiens [22]): Active
